Values after ≈ are worked out from the molar mass of the structure shown.
Legend:
Format in all cases: functional
[1] = tested on: Mycoplasmoides pneumoniae; assay: Antimicrobial activity against macrolide-susceptible Mycoplasma pneumoniae isolated from pediatric patients with community-acquired pneumonia after 10 to 14 days by microdilution method
In short: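 Pediatric CAP nasopharyngeal isolates, cultured in PPLO broth from real-time PCR-positive samples; strain M129 as control. Broth microdilution in PPLO broth: inoculum estimated at 10^5 CFU/ml added 1:10 to serially diluted antibiotic. Incubated aerobically at 37°C for 10–14 days, until the antibiotic-free growth control changed colour. MIC taken as lowest concentration preventing colour change; MIC50/MIC90 and range reported.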

[2] = tested on: Mycoplasmoides pneumoniae; assay: Antimicrobial activity against macrolide-resistant Mycoplasma pneumoniae harboring A2063G transition in domain V of 23S rRNA isolated from pediatric patients with community-acquired pneumonia after 10 to 14 days by microdilution method
In short: (§1)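 Clinical isolates cultured from PCR-positive pediatric nasopharyngeal samples in PPLO broth; resistance mutation identified by full-length 23S rRNA gene sequencing. Broth microdilution in PPLO broth containing serially diluted antibiotics, inoculum estimated at 10^5 CFU/ml in culture. Incubated aerobically at 37°C for 10 to 14 days until the antibiotic-free control changed colour. MIC was the lowest concentration preventing the colour change. Strain M129 served as control.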

[3] = tested on: Mycoplasmoides pneumoniae; assay: Antimicrobial activity against macrolide-resistant Mycoplasma pneumoniae harboring A2064G transition in domain V of 23S rRNA isolated from pediatric patients with community-acquired pneumonia after 10 to 14 days by microdilution method; in short: as §1

Structure (SMILES) | MIC50 [1] | MIC90 [1] | MIC50 [2] | MIC90 [2] | MIC50 [3] | MIC90 [3] | MIC [3]
CC[C@H]1OC(=O)[C@H](C)[C@@H](O[C@H]2C[C@@](C)(OC)[C@@H](O)[C@H](C)O2)[C@H](C)[C@@H](O[C@@H]2O[C@H](C)C[C@H](N(C)C)[C@H]2O)[C@](C)(O)C[C@@H](C)CN(C)[C@H](C)[C@@H](O)[C@]1(C)O [AZITHROMYCIN] | 0.00049 mg/L (≈ 0.000654 µM) | 0.00098 mg/L (≈ 0.00131 µM) | 32 mg/L (≈ 42.7 µM) | 64 mg/L (≈ 85.4 µM) | 32 mg/L (≈ 42.7 µM) | 64 mg/L (≈ 85.4 µM) | –
CC[C@H]1OC(=O)[C@H](C)[C@@H](O[C@H]2C[C@@](C)(OC)[C@@H](O)[C@H](C)O2)[C@H](C)[C@@H](O[C@@H]2O[C@H](C)C[C@H](N(C)C)[C@H]2O)[C@](C)(OC)C[C@@H](C)C(=O)[C@H](C)[C@@H](O)[C@]1(C)O [CLARITHROMYCIN] | 0.0039 mg/L (≈ 0.00521 µM) | 0.0078 mg/L (≈ 0.0104 µM) | 64 mg/L (≈ 85.6 µM) | > 64 mg/L | 64 mg/L (≈ 85.6 µM) | 64 mg/L (≈ 85.6 µM) | –
CC[C@H]1OC(=O)[C@H](C)[C@@H](O[C@H]2C[C@@](C)(OC)[C@@H](O)[C@H](C)O2)[C@H](C)[C@@H](O[C@@H]2O[C@H](C)C[C@H](N(C)C)[C@H]2O)[C@](C)(O)C[C@@H](C)C(=O)[C@H](C)[C@@H](O)[C@]1(C)O [ERYTHROMYCIN] | 0.0078 mg/L (≈ 0.0106 µM) | 0.0156 mg/L (≈ 0.0213 µM) | 64 mg/L (≈ 87.2 µM) | > 64 mg/L | > 64 mg/L | > 64 mg/L | ≥ 64 mg/L
CO[C@@H]1[C@@H](O[C@@H]2O[C@H](C)[C@@H](O[C@H]3C[C@@](C)(O)[C@@H](OC(=O)CC(C)C)[C@H](C)O3)[C@H](N(C)C)[C@H]2O)[C@@H](CC=O)C[C@@H](C)[C@@H](O)/C=C/C=C/C[C@@H](C)OC(=O)C[C@H]1OC(C)=O [JOSAMYCIN] | 0.0313 mg/L (≈ 0.0378 µM) | 0.0625 mg/L (≈ 0.0755 µM) | 8 mg/L (≈ 9.66 µM) | 16 mg/L (≈ 19.3 µM) | 64 mg/L (≈ 77.3 µM) | > 64 mg/L | –
C[C@H]1COc2c(N3CCN(C)CC3)c(F)cc3c(=O)c(C(=O)O)cn1c23.C[C@H]1COc2c(N3CCN(C)CC3)c(F)cc3c(=O)c(C(=O)O)cn1c23.O [LEVOFLOXACIN] | 0.5 mg/L | 1 mg/L | 1 mg/L | 1 mg/L | 1 mg/L | 1 mg/L | –
CN(C)c1ccc(O)c2c1C[C@H]1C[C@H]3[C@H](N(C)C)C(O)=C(C(N)=O)C(=O)[C@@]3(O)C(O)=C1C2=O [MINOCYCLINE] | 0.5 mg/L (≈ 1.09 µM) | 1 mg/L (≈ 2.19 µM) | 0.5 mg/L (≈ 1.09 µM) | 1 mg/L (≈ 2.19 µM) | 0.5 mg/L (≈ 1.09 µM) | 1 mg/L (≈ 2.19 µM) | –
CCCC(=O)O[C@H]1[C@H](C)O[C@@H](O[C@H]2[C@H](N(C)C)[C@@H](O)[C@H](O[C@H]3[C@@H](CC=O)C[C@@H](C)[C@@H](O)/C=C/C=C/C[C@@H](C)OC(=O)C[C@@H](O)[C@@H]3OC)O[C@@H]2C)C[C@@]1(C)OC(=O)CC [ROKITAMYCIN] | 0.0156 mg/L (≈ 0.0188 µM) | 0.0156 mg/L (≈ 0.0188 µM) | 0.125 mg/L (≈ 0.151 µM) | 0.25 mg/L (≈ 0.302 µM) | 16 mg/L (≈ 19.3 µM) | 16 mg/L (≈ 19.3 µM) | –
CC[C@H]1OC(=O)[C@H](C)C(=O)[C@H](C)[C@@H](O[C@@H]2O[C@H](C)C[C@H](N(C)C)[C@H]2O)[C@](C)(OC)C[C@@H](C)C(=O)[C@H](C)[C@H]2N(CCCCn3cnc(-c4cccnc4)c3)C(=O)O[C@]12C [TELITHROMYCIN] | 0.00098 mg/L (≈ 0.00121 µM) | 0.00195 mg/L (≈ 0.0024 µM) | 32 mg/L (≈ 39.4 µM) | 64 mg/L (≈ 78.8 µM) | 4 mg/L (≈ 4.93 µM) | 16 mg/L (≈ 19.7 µM) | –

From ChEMBL document CHEMBL1151455, “Increased macrolide resistance of Mycoplasma pneumoniae in pediatric patients with community-acquired pneumonia” (2008)
